Experimental data from ChEMBL document CHEMBL1154125, “Ebenfurans IV-VIII from Onobrychis ebenoides: evidence that C-prenylation is the key determinant of the cytotoxicity of 3-formyl-2-arylbenzofurans” (J Nat Prod, 2008).

Columns and labels:
MCF7 [1] = assay: Cytotoxicity against human MCF7 cells at 10 uM by MTT assay relative to control in absence of 17-beta-estradiol; assay type: functional
Outline: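 MCF-7 cells were grown in phenol red-free MEM with 5% dextran-charcoal-stripped FBS and vehicle (DMSO) only. They were exposed for 3 days to agents dissolved in DMSO: test compounds at 10 µM, 17β-estradiol at 0.1 nM, ICI 182,780 at 1 µM. MTT formazan was read at 550 nm. Efficacy = OD test × 100/OD vehicle control, given as mean ± SEM of at least three independent assays.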

[2] = biological target: T1, Estrogen receptor (Homo sapiens) (UniProt P03372); assay: Binding affinity to recombinant ERalpha by fluorescence polarization assay relative to 17-beta-estradiol
T1 sequence (whole entry): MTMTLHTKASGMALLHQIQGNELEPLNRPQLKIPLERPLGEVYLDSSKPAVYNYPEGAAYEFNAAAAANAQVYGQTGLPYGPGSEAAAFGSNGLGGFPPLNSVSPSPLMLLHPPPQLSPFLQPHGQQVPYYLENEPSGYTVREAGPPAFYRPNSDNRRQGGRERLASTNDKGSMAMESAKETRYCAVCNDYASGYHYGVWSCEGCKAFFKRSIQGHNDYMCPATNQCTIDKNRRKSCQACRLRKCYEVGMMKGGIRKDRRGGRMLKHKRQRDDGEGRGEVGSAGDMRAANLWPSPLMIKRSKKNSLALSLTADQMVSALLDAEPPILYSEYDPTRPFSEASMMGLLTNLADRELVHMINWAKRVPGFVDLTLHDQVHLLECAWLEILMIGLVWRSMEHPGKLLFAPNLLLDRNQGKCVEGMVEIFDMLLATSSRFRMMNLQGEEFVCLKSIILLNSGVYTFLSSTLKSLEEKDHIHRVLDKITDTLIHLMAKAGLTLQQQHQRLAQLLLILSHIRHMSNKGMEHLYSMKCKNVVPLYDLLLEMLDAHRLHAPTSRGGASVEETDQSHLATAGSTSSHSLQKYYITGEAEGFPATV

MCF7 [3] = assay: Cytotoxicity against human MCF7 cells by MTT assay in presence of 17-beta-estradiol; assay type: functional, cell-based
Outline: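 In phenol red-free MEM with 5% dextran-charcoal-treated FBS containing 0.1 nM 17β-estradiol, MCF-7 cultures received increasing concentrations of agents (DMSO solutions) for 3 days. Readout was MTT formazan absorbance at 550 nm relative to cells given the hormone alone. EC50 = concentration reaching 50% of efficacy, derived only for statistically significant effects.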

MCF7 [4] = assay: Cytotoxicity against human MCF7 cells by MTT assay in absence of 17-beta-estradiol; assay type: functional, cell-based
Outline: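 Cells were grown in steroid-depleted medium (phenol red-free MEM, 5% dextran-charcoal FBS) plus DMSO vehicle. Increasing concentrations of agents in DMSO were applied for 3 days. Viable cells were estimated from MTT formazan absorbance at 550 nm. EC50 = concentration giving 50% of efficacy, computed only for statistically significant effects.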

MCF7 [5] = assay: Cytotoxicity against human MCF7 cells at 10 uM by MTT assay relative to control in presence of 17-beta-estradiol; assay type: functional
Outline: (§1)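 MCF-7 cells were kept in phenol red-free MEM with 5% dextran-charcoal-stripped FBS supplemented with 0.1 nM 17β-estradiol. They were treated for 3 days with test compounds at 10 µM, 17β-estradiol at 0.1 nM, or ICI 182,780 at 1 µM, all in DMSO. MTT conversion was read at 550 nm. OD × 100/OD of estradiol-alone control, mean ± SEM, ≥3 independent assays.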

MCF7 [6] = assay: Cytotoxicity against human MCF7 cells at 0.1 nM by MTT assay relative to control in absence of 17-beta-estradiol; assay type: functional
MCF7 [7] = assay: Cytotoxicity against human MCF7 cells at 0.1 nM by MTT assay relative to control in presence of 17-beta-estradiol; assay type: functional; outline: as §1
MCF7 [8] = assay: Cytotoxicity against human MCF7 cells at 1 uM by MTT assay relative to control in the absence of 17-beta-estradiol; assay type: functional
Outline: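 MCF-7 cells in phenol red-free MEM with 5% dextran-charcoal-stripped FBS, vehicle (DMSO) only, no estradiol. ICI 182,780 at 1 µM applied for 3 days. Viable cells assessed by MTT formazan absorbance at 550 nm. Efficacy = OD treated ×100/OD vehicle control; mean ± SEM of at least three independent assays.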

MCF7 [9] = assay: Cytotoxicity against human MCF7 cells at 1 uM by MTT assay relative to control in presence of 17-beta-estradiol; assay type: functional
Outline: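 MCF-7 cells in phenol red-free MEM with 5% dextran-charcoal-stripped FBS, supplemented with 0.1 nM 17β-estradiol. Treated with ICI 182,780 at 1 µM (DMSO) for 3 days. MTT conversion to formazan read at 550 nm. Efficacy = OD treated ×100/OD of estradiol-alone control; mean ± SEM of ≥3 independent assays.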

Structure (SMILES) | Activity (MCF7 [1]) [%] | relative binding affinity (RBA) [2] | EC50 (MCF7 [3]) [µM] | EC50 (MCF7 [4]) [µM] | Activity (MCF7 [5]) [%] | Activity (MCF7 [6]) [%] | Activity (MCF7 [7]) [%] | Activity (MCF7 [8]) [%] | Activity (MCF7 [9]) [%]
COc1cc2oc(-c3ccc(O)cc3O)c(C=O)c2c(O)c1CC=C(C)C [EBENFURAN III] | 47 | 0.09 | 2.9 | 2.6 | 31 |  |  |  | 
C[C@]12CC[C@@H]3c4ccc(O)cc4CC[C@H]3[C@@H]1CC[C@@H]2O [ESTRADIOL] |  |  |  |  |  | 163 | 104 |  | 
C[C@]12CC[C@@H]3c4ccc(O)cc4C[C@@H](CCCCCCCCC[S+]([O-])CCCC(F)(F)C(F)(F)F)[C@H]3[C@@H]1CC[C@@H]2O (stereo partly drawn) [FULVESTRANT] |  |  |  |  |  |  |  | 103 | 63
COc1cc(O)c2c(C=O)c(-c3ccc(O)cc3O)oc2c1 [EBENFURAN II] | 111 | 0.18 | 5.5 |  | 64 |  |  |  | 
COc1cc2oc(-c3ccc(O)cc3O)c(C=O)c2c(O)c1CCC(C)(C)O [EBENFURAN V] | 115 | 0.23 |  |  | 98 |  |  |  | 
C=C(C)C(O)Cc1c(OC)cc2oc(-c3ccc(O)cc3O)c(C=O)c2c1O (stereo not drawn) [EBENFURAN VII] | 123 | 0.94 |  |  | 79 |  |  |  | 
COc1cc(O)ccc1-c1oc2cc(OC)c(CCC(C)(C)O)c(O)c2c1C=O [EBENFURAN VI] | 154 | 0.06 |  | 4.8 | 118 |  |  |  | 
COc1cc(O)ccc1-c1oc2cc(OC)c(CC=C(C)C)c(O)c2c1C=O [EBENFURAN IV] | 54 | 0.46 | 3.9 | 6.7 | 31 |  |  |  | 
